≈ marks a conversion by molar mass, not a printed value.
Experiments:
Type in all cases: functional
Aspergillus flavus = assay: Antifungal activity against Aspergillus flavus NCIM 539 by standard agar method
Procedure, shortened: (§1)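 MICs determined by standard agar method; DMSO as solvent control.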

[1] = test system: Mycobacterium tuberculosis; assay: Growth inhibition of Mycobacterium bovis BCG ATCC 35743 at active stage measured after 8 days by nitrate reductase dye based two fold dilution method; details: BCG str. ATCC 35743, 192 h
Procedure, shortened: (§2)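 M. bovis BCG was grown in Dubos medium and assayed in Mycobacterium pheli minimal medium (pH 6.6), with compounds from DMSO stocks. Incubation lasted 8 days for active and 12 days for dormant cultures. Viability was read by nitrate reductase at 540 nm against cell-free blanks, with vehicle set as 100% growth. Primary screen was at 30, 10 and 3 µg/ml, in triplicate, mean ± SD. MIC was taken from dose-response curves.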

[2] = test system: Mycobacterium tuberculosis; assay: Growth inhibition of Mycobacterium bovis BCG ATCC 35743 at dormant stage at 3 ug/ml measured after 12 days by nitrate reductase dye based two fold dilution method relative to control; details: BCG str. ATCC 35743, 288 h, read-out: GI; procedure, shortened: as §2
[3] = test system: Mycobacterium tuberculosis; assay: Growth inhibition of Mycobacterium bovis BCG ATCC 35743 at dormant stage measured after 12 days by nitrate reductase dye based two fold dilution method; details: BCG str. ATCC 35743, 288 h; procedure, shortened: as §2
Staphylococcus aureus [4] = assay: Growth inhibition of Staphylococcus aureus NCIM 2010 at 10 ug/ml measured after 12 hrs relative to control; details: NCIM 2010, 12 h, read-out: GI
Procedure, shortened: (§3)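 Bacteria grown in LB at 37 °C and 180 rpm to OD 1. Compounds added to wells, then 0.1% inoculum of 1 OD culture (620 nm). Growth read as OD at 620 nm after 8 h for gram-negative and after 12 h for gram-positive strains.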

Pseudomonas fluorescens [5] = assay: Growth inhibition of Pseudomonas fluorescens NCIM 2036 at 30 ug/ml measured after 8 hrs relative to control; details: NCIM 2036, 8 h, read-out: GI; procedure, shortened: as §3
Escherichia coli [6] = assay: Antibacterial activity against Escherichia coli NCIM 2688 measured after 8 hrs; details: NCIM 2688, 8 h; procedure, shortened: as §3
[7] = Antifungal activity against Fusarium oxysporum NCIM 1332 by standard agar method; procedure, shortened: as §1
Staphylococcus aureus [8] = assay: Growth inhibition of Staphylococcus aureus NCIM 2010 at 3 ug/ml measured after 12 hrs relative to control; details: NCIM 2010, 12 h, read-out: GI; procedure, shortened: as §3
Bacillus subtilis [9] = assay: Growth inhibition of Bacillus subtilis NCIM 2079 at 10 ug/ml measured after 12 hrs relative to control; details: NCIM 2079, 12 h, read-out: GI; procedure, shortened: as §3
Bacillus subtilis [10] = assay: Growth inhibition of Bacillus subtilis NCIM 2079 at 3 ug/ml measured after 12 hrs relative to control; details: NCIM 2079, 12 h, read-out: GI; procedure, shortened: as §3
[11] = test system: Mycobacterium tuberculosis; assay: Growth inhibition of Mycobacterium tuberculosis H37Ra ATCC 25177 at active stage measured after 8 days by XTT dye based two fold dilution method; details: H37Ra ATCC 25177, 192 h
Procedure, shortened: (§4)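 MTB H37Ra was grown in Dubos medium, then exposed in Mycobacterium pheli minimal medium (pH 6.6) to compounds dissolved in DMSO. The assay ended on day 8 (active) or day 12 (dormant). Viable cells were measured by XTT reduction menadione assay at 470 nm, blank-corrected, relative to vehicle control. Triplicates were expressed as mean ± SD. MIC came from dose-response curves.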

Candida albicans = assay: Antifungal activity against Candida albicans NCIM 3471 by standard agar method; procedure, shortened: as §1
[12] = Antifungal activity against Cryptococcus neoformans NCIM 576 by standard agar method; procedure, shortened: as §1
Escherichia coli [13] = assay: Growth inhibition of Escherichia coli NCIM 2688 at 30 ug/ml measured after 8 hrs relative to control; details: NCIM 2688, 8 h, read-out: GI; procedure, shortened: as §3
Pseudomonas fluorescens [14] = assay: Growth inhibition of Pseudomonas fluorescens NCIM 2036 at 10 ug/ml measured after 8 hrs relative to control; details: NCIM 2036, 8 h, read-out: GI; procedure, shortened: as §3
Pseudomonas fluorescens [15] = assay: Growth inhibition of Pseudomonas fluorescens NCIM 2036 at 3 ug/ml measured after 8 hrs relative to control; details: NCIM 2036, 8 h, read-out: GI; procedure, shortened: as §3
Staphylococcus aureus [16] = assay: Antibacterial activity against of Staphylococcus aureus NCIM 2010 measured after 12 hrs; details: NCIM 2010, 12 h; procedure, shortened: as §3
[17] = test system: Mycobacterium tuberculosis; assay: Growth inhibition of Mycobacterium bovis BCG ATCC 35743 at dormant stage at 10 ug/ml measured after 12 days by nitrate reductase dye based two fold dilution method relative to control; details: BCG str. ATCC 35743, 288 h, read-out: GI; procedure, shortened: as §2
Aspergillus niger = assay: Antifungal activity against Aspergillus niger NCIM 1196 by standard agar method; procedure, shortened: as §1
Pseudomonas fluorescens [18] = assay: Antibacterial activity against Pseudomonas fluorescens NCIM 2036 measured after 8 hrs; details: NCIM 2036, 8 h; procedure, shortened: as §3
Staphylococcus aureus [19] = assay: Growth inhibition of Staphylococcus aureus NCIM 2010 at 30 ug/ml measured after 12 hrs relative to control; details: NCIM 2010, 12 h, read-out: GI; procedure, shortened: as §3
Escherichia coli [20] = assay: Growth inhibition of Escherichia coli NCIM 2688 at 3 ug/ml measured after 8 hrs relative to control; details: NCIM 2688, 8 h, read-out: GI; procedure, shortened: as §3
[21] = test system: Mycobacterium tuberculosis; assay: Growth inhibition of Mycobacterium bovis BCG ATCC 35743 at dormant stage at 30 ug/ml measured after 12 days by nitrate reductase dye based two fold dilution method relative to control; details: BCG str. ATCC 35743, 288 h, read-out: GI; procedure, shortened: as §2
Bacillus subtilis [22] = assay: Growth inhibition of Bacillus subtilis NCIM 2079 at 30 ug/ml measured after 12 hrs relative to control; details: NCIM 2079, 12 h, read-out: GI; procedure, shortened: as §3
Escherichia coli [23] = assay: Growth inhibition of Escherichia coli NCIM 2688 at 10 ug/ml measured after 8 hrs relative to control; details: NCIM 2688, 8 h, read-out: GI; procedure, shortened: as §3
Bacillus subtilis [24] = assay: Antibacterial activity against Bacillus subtilis NCIM 2079 measured after 12 hrs; details: NCIM 2079, 12 h; procedure, shortened: as §3
[25] = test system: Mycobacterium tuberculosis; assay: Growth inhibition of Mycobacterium tuberculosis H37Ra ATCC 25177 at dormant stage measured after 12 days by XTT dye based two fold dilution method; details: H37Ra ATCC 25177, 288 h; procedure, shortened: as §4

SMILES | MIC (Aspergillus flavus) | IC50 [1] | IC90 [1] | inhibition of growth at 3 µg/mL [2] | IC50 [3] | IC90 [3] | inhibition of growth at 10 µg/mL (Staphylococcus aureus [4]) | inhibition of growth at 30 µg/mL (Pseudomonas fluorescens [5]) | MIC (Escherichia coli [6]) | MIC [7] | inhibition of growth at 3 µg/mL (Staphylococcus aureus [8]) | inhibition of growth at 10 µg/mL (Bacillus subtilis [9]) | inhibition of growth at 3 µg/mL (Bacillus subtilis [10]) | IC50 [11] | IC90 [11] | MIC (Candida albicans) | MIC [12] | inhibition of growth at 30 µg/mL (Escherichia coli [13]) | inhibition of growth at 10 µg/mL (Pseudomonas fluorescens [14]) | inhibition of growth at 3 µg/mL (Pseudomonas fluorescens [15]) | further results
COc1ccc2cc(/C=C3\SC(=S)N(CC(=O)O)C3=O)c(Cl)nc2c1 | 125 µg/mL (≈ 317 µM) | > 30 µg/mL | > 30 µg/mL | -1.36% | > 30 µg/mL | > 30 µg/mL | -11.3% | 10.3% | > 30 µg/mL | 75 µg/mL (≈ 190 µM) | -13.7% | -0.0845% | 2.79% | > 30 µg/mL | > 30 µg/mL | 50 µg/mL (≈ 127 µM) | 100 µg/mL (≈ 253 µM) | -17.9% | -54.3% | 4.92% | MIC (Staphylococcus aureus [16]): > 30 µg/mL; inhibition of growth at 10 µg/mL [17]: 33%; MIC (Aspergillus niger): 150 µg/mL (≈ 380 µM); MIC (Pseudomonas fluorescens [18]): > 30 µg/mL; inhibition of growth at 30 µg/mL (Staphylococcus aureus [19]): -17.7%; inhibition of growth at 3 µg/mL (Escherichia coli [20]): 2.49%; inhibition of growth at 30 µg/mL [21]: 0.66%; inhibition of growth at 30 µg/mL (Bacillus subtilis [22]): 6.8%; inhibition of growth at 10 µg/mL (Escherichia coli [23]): 7.54%; MIC (Bacillus subtilis [24]): > 30 µg/mL; IC50 [25]: > 30 µg/mL; IC90 [25]: > 30 µg/mL
Cc1ccc2cc(/C=C3\SC(=S)N(CCC(=O)O)C3=O)c(Cl)nc2c1 | 150 µg/mL (≈ 382 µM) | > 30 µg/mL | > 30 µg/mL | 19.1% | > 30 µg/mL | > 30 µg/mL | -17.8% | 6.75% | > 30 µg/mL | 100 µg/mL (≈ 255 µM) | -6.25% | -5.45% | -6.11% | > 30 µg/mL | > 30 µg/mL | 25 µg/mL (≈ 63.6 µM) | 150 µg/mL (≈ 382 µM) | 10.3% | 17.1% | 5.88% | MIC (Staphylococcus aureus [16]): > 30 µg/mL; inhibition of growth at 10 µg/mL [17]: 7.51%; MIC (Aspergillus niger): 150 µg/mL (≈ 382 µM); MIC (Pseudomonas fluorescens [18]): > 30 µg/mL; inhibition of growth at 30 µg/mL (Staphylococcus aureus [19]): -15%; inhibition of growth at 3 µg/mL (Escherichia coli [20]): 18.5%; inhibition of growth at 30 µg/mL [21]: -9.18%; inhibition of growth at 30 µg/mL (Bacillus subtilis [22]): -7.94%; inhibition of growth at 10 µg/mL (Escherichia coli [23]): 28.8%; MIC (Bacillus subtilis [24]): > 30 µg/mL; IC50 [25]: > 30 µg/mL; IC90 [25]: > 30 µg/mL

Reference: ChEMBL document CHEMBL3877264, “Quinolidene-rhodanine conjugates: Facile synthesis and biological evaluation” (Eur J Med Chem, 2017)
